MrgX1 ag = agonists of human MrgX1 receptor, primary screen, HEK293 cells, Fluo-4 calcium flux | Fluo-4 calcium fluorescence, agonist mode; stronger effect = higher value | B-score at 10 µM | 310,000 tested, 0.44% active | AID 588627, 2011;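 active = calcium response B-score plate-corrected fluorescence ratio at least 3 library SD, with starting fluorescence B-score inside 5 SD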
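Assay system: MrgX1-expressing HEK293 cells / Amount: fifteen thousand cells per well / Doses: test compound in the initial addition of three / Timing: cells plated overnight, dye loaded 0.5 h 37 °C, 0.5 h room temperature / Technique: kinetic calcium dye fluorescence, Fluo-4 NW / Control set: positive and negative controls per plate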
RGS4 pot = RGS4 potentiators or activators, primary screen, cell-based, HEK293 M3R inducible RGS4, calcium flux | B-score at 10 µM | 310,000 tested, 0.92% active | carbachol calcium flux Fluo4; stronger effect = lower value | AID 463111, 2010;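 active = B-score of the integrated calcium signal more than 4 SD below the library mean, with starting fluorescence not abnormally high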;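 note: negative B-score means reduced calcium response which marks RGS4 activation or potentiation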
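Also added: carbachol at ECmax as muscarinic agonist stimulus; Assay system: HEK293 cells with stable M3R and inducible RGS4; Timing: overnight RGS4 induction, 30 min dye load 37 °C, 20 min compound RT; Measured by: Fluo4-AM (2 µM) calcium-flux fluorescence, kinetic read.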
RGS4 inh = RGS4 inhibitors, primary screen, cell-based, HEK293 M3R inducible RGS4, calcium flux | 310,000 tested, 0.45% active | Regulator of G-protein signaling 4 (Homo sapiens), P49798 | B-score at 10 µM | Fluo-4 calcium flux; stronger effect = higher value; triggered by carbachol at its EC20;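 active = B-score, a plate-corrected calcium signal, over three deviations above library mean, with baseline fluorescence within five deviations of library mean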;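 note: RGS4 expression induced by doxycycline in cells with stable M3 receptor; B-score is computed from the integrated fluorescence ratio over baseline after carbachol; higher B-score means a larger calcium signal and so more RGS4 inhibition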
Target sequence (P49798 whole entry, looked up): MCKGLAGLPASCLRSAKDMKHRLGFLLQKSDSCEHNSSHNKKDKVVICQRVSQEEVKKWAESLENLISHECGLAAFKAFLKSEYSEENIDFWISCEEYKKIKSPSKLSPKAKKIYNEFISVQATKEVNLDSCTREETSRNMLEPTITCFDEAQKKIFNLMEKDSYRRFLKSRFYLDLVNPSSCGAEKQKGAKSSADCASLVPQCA
MrgX1 antagonist = antagonists of human MrgX1 receptor, primary screen, HEK293 cells, Fluo-4 calcium flux | Mas-related G-protein coupled receptor member X1 (Homo sapiens), Q96LB2 | BAM8-22 antagonism; stronger effect = lower value | B-score at 10 µM | 310,000 tested, 1.3% active | AID 588676, 2011;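 active = calcium-response B-score plate-corrected more than 3 library SD below zero, starting fluorescence within 5 deviations, no agonist response on first addition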;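 note: peak minus trough fluorescence over baseline after final BAM8-22 challenge near maximal dose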
PHOSPHO1 block = PubChem AID 1565; recombinant PHOSPHO1, absorbance phosphatase assay; Phosphoethanolamine/phosphocholine phosphatase (Homo sapiens), Q8TCT1; 290,000 tested, 1.1% active; inhibition, % at 13.3 µM; in the data active = inhibition above about 60%
Target sequence (Q8TCT1 whole entry, looked up): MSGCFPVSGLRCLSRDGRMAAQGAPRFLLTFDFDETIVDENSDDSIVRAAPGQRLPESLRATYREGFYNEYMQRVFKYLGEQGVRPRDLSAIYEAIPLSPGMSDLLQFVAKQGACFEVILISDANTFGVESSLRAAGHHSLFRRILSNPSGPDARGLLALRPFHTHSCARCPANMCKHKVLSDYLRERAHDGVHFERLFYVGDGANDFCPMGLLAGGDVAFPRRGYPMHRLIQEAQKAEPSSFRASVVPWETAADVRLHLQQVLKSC
MrgX1 PAM = positive allosteric modulators of MrgX1, primary screen, HEK293 cells, Fluo-4 calcium flux | 310,000 tested, 0.63% active | FDSS; stronger effect = higher value | B-score at 10 µM | AID 588675, 2011 | Mas-related G-protein coupled receptor member X1 (Homo sapiens), Q96LB2;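 active = plate-corrected calcium response at least 3 library SD above typical, normal starting fluorescence, not activating the receptor alone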;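 note: compound read alongside a low EC10 to EC30 dose of BAM8-22 agonist; peak minus trough fluorescence over baseline measured at the second addition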
Of the large screens only hits and unclear results are named; the others gave an inactive call. Only some compounds are listed: those with a hit (about 4.5% of all), similar ones and a draw of the others.

CC(=O)N1CCN(Cc2nc(C(c3ccccc3)c3ccccc3)no2)CC1	RGS4 pot -7.5
C=CCn1c(=O)c(C(=O)NCc2ccccc2)c(O)c2ccccc21	RGS4 pot -7.08
COc1ccccc1/C=C/C(=O)OCC(=O)NNC(=O)c1ccccc1	MrgX1 antagonist -5.2
Cc1cc(C(=O)COC(=O)CC2Sc3ccccc3NC2=O)c(C)n1-c1cccc(C(F)(F)F)c1 (stereo not drawn)	RGS4 pot -8.2
c1ccc(Sc2ccccc2CN2CCCC2)cc1	RGS4 pot -7.4 (no result: PHOSPHO1 block)
O=C(Cc1ccccc1)N1CCC(c2ccccc2)C1 (stereo not drawn)	none
CCn1c2ccccc2c2cc(NC(=O)C(C)Oc3ccc(OC)cc3)ccc21 (stereo not drawn)	none
CCN(C(=O)COC(=O)/C=C/c1cccc([N+](=O)[O-])c1)c1ccccc1	none
COc1ccc(N2C(=O)[C@H]3[C@@H](C2=O)C2c4ccccc4C=NN2[C@H]3C(=O)C(C)(C)C)cc1 (stereo partly drawn)	none
CCC(O)CNC(=O)CCc1nnc(C2(c3ccc(Cl)cc3)CCC2)o1 (stereo not drawn)	PHOSPHO1 block 60
COc1ccc([C@H](C)NC[C@H](O)c2ccc(O)c(NC=O)c2)cc1	none
N#CCCn1c(SCC(=O)N2CCN(S(=O)(=O)c3ccccc3)CC2)nc2ccccc21	PHOSPHO1 block 86
Cc1ccc(C(=O)N2CC(C)OC(C)C2)cc1[N+](=O)[O-] (stereo not drawn)	MrgX1 antagonist -4.96
COc1cccc(/C=N/n2c(N)c(S(=O)(=O)c3cccs3)c3nc4ccccc4nc32)c1OC	none
COC(=O)c1ccccc1NC(=O)COc1ccccc1[N+](=O)[O-]	MrgX1 antagonist -4.6
Cn1c(N)c(C(=O)CN2CCc3ccccc3C2)c(=O)n(C)c1=O	none
c1ccc(-c2cn3nc4c(nc3n2)CCCC4)cc1	RGS4 pot -7
COC(=O)CNc1cc(S(=O)(=O)N2CCCCC2)ccc1Oc1ccc(C(=O)OC)cc1	none
NC(=O)c1sc2nc(N3CCCCC3)c3c(c2c1N)CCCC3	PHOSPHO1 block 67
CCn1cc(C(=O)O)c(=O)c2cc(F)c(N/N=C/c3ccccc3[N+](=O)[O-])cc21	RGS4 pot -9.4
Cc1onc(-c2ccccc2)c1C(=O)NNC(=O)c1ccccc1O	none (no result: PHOSPHO1 block)
Cc1ccsc1C(=O)N1CCc2ccccc2C1	none
O=C1OCC2=C1C(c1ccc(F)cc1)CC(=O)N2c1ccccc1 (stereo not drawn)	RGS4 pot -7.71
N#CC1=C2SCN(Cc3ccco3)CN2C(=O)CC1c1ccc(Cl)cc1 (stereo not drawn)	PHOSPHO1 block 76
Cc1cccc(OCCOC(=O)CN2C(=O)NC3(CCCC3)C2=O)c1	none (no result: PHOSPHO1 block)
CC(=O)c1cccc(Nc2nc3ccccc3n3cnnc23)c1	none
O=C(CSc1ncccc1-c1nc2ccccc2[nH]1)NCc1ccco1	PHOSPHO1 block 61
O=C(c1ccco1)N1CCN(Cc2cc(=O)c(OCc3ccccc3)co2)CC1	MrgX1 antagonist -5.26 (no result: PHOSPHO1 block)
O=C(NC1CCN(S(=O)(=O)c2ccccc2)CC1)c1ccccc1	none
CCOc1ccc(S(=O)(=O)Nc2nc3ccccc3nc2Nc2ccc(N3CCOCC3)cc2)cc1	none
O=c1c2ccccc2nc(CSc2nnnn2-c2ccccc2)n1-c1ccccc1Cl	none
Cc1nn(CCOc2ccccc2)c(=O)n1-c1ccccc1	PHOSPHO1 block 62.3
C=CCn1c2ccccc2c2nnc(SCCN3CCCCC3)nc21	RGS4 pot -7.35
COc1ccc(N=c2ssnc2Cl)cc1	MrgX1 ag 27.4, PHOSPHO1 block 77.3
NC(=O)c1coc(-c2ccccc2)n1	RGS4 pot -7.1
O=C(NN=C1CCCC1)c1ccccc1OCc1ccc(Cl)cc1	none
Cc1cc(/C=C2\SC(=S)NC2=O)c(C)[nH]1	MrgX1 ag 38
Cc1ccc(NC(=O)C2CCCN(C(=O)c3ccc(Cl)cc3)C2)cc1C (stereo not drawn)	none
c1cnc2c(Oc3ncnc4sccc34)cccc2c1	none
O=C(C[n+]1ccc(-c2nnc3n2CCCCC3)cc1)c1ccc(Cl)cc1	none
CC12CCC(C(=O)Nc3nccs3)(OC1=O)C2(C)C (stereo not drawn)	none
Nn1c(SCc2cc([N+](=O)[O-])cc3c2OCOC3)nnc1-c1cccnc1	none
O=C(OCc1nnc(-c2ccccc2)o1)c1cc(Cl)ccc1[N+](=O)[O-]	none
Cc1cc(C(=O)NNC(=O)NC(C)C)no1	none
Cc1cc2oc(=O)cc(Cn3nnc(-c4ccc(Cl)cc4)n3)c2cc1C(C)C	none
Cn1nnnc1Sc1c(Cl)cccc1[N+](=O)[O-]	MrgX1 antagonist -5.6
CSc1oc(-c2ccccc2)nc1C(N)=O	none (no result: PHOSPHO1 block)
N#CC1=C(N)Oc2cc(N)ccc2C1c1ccc(Cl)cc1 (stereo not drawn)	none
Clc1ncccc1-c1nc2ccccc2s1	PHOSPHO1 block 61.2
C/C(N)=C(/C#N)C(=O)COC(=O)CCCNC(=O)c1ccc(Cl)cc1	none
CCn1c(SCC(=O)Nc2cc(C)on2)nnc1-c1cccc(C)c1	none
CC(C)OCCCNC(=O)C(NS(=O)(=O)c1ccc2c(c1)c(=O)n(C)c(=O)n2C)c1ccccc1 (stereo not drawn)	none
O=C(NCCCn1ccnc1)c1ccc(Cl)c(S(=O)(=O)N2CCOCC2)c1	none
CCC(C)NC(=O)c1cc2c(=O)n3ccccc3nc2s1 (stereo not drawn)	PHOSPHO1 block 61
COc1ccc(-c2nnc3ccc(SC(C(C)=O)C(C)=O)nn23)cc1OC	PHOSPHO1 block 106
CCOC(=O)C1CCCN(S(=O)(=O)c2cc3[nH]c(=O)c(=O)[nH]c3cc2C)C1 (stereo not drawn)	none
O=C(CCc1ccccc1)NNC(=O)c1ccc(Cl)cc1	none
COC(=O)C1=NN(c2ccc(C)cc2)C2(S1)SC(C(C)=O)=C(C)N2c1ccccc1 (stereo not drawn)	PHOSPHO1 block 63.7
CCn1nc(C(=O)NNC(=O)COc2ccccc2C)c2ccccc2c1=O	none
COc1ccccc1-n1cnnc1SCC(=O)N1CCN(C(=O)c2ccco2)CC1	none
Cc1ccc(OCCNC(=O)Cc2ccc(S(=O)(=O)N3CCOCC3)s2)cc1	none
O=C(CCN1CCN(c2ccc([N+](=O)[O-])cc2)CC1)c1ccc(Cl)cc1	none
CCOC(=O)CCSc1nc(C(C)(C)C)cc(C(F)(F)F)c1C#N	RGS4 pot -7.2
O=C(N/N=C/c1ccccc1F)c1cccc(NC(=O)c2ccccc2Cl)c1	MrgX1 PAM 8.4
O=C(NCc1nc2ccccc2[nH]1)C1=C[C@H](c2ccc(C(F)(F)F)cc2)C[C@H](OCCCCO)O1	none (no result: PHOSPHO1 block)
N#CCCn1cc(/C=N/N=C2\NC(=O)C(CC(=O)O)S2)c(-c2ccc(F)cc2)n1 (stereo not drawn)	none
